Screens: PubChem, Johns Hopkins Ion Channel Center
Compounds with a hit are over-represented: about 2.3% of the library has one in this group of screens.
TRPC6 inh = blocks the mouse TRPC6 cation channel; Q61143; HEK293-TRPC6, membrane potential dye, ACh-evoked depolarization; hits give low values; B-score at 10 µM; 310,000 tested, 1.1% active;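 active = B-score under library mean minus 3 SD, initial fluorescence not abnormally high, positive integrated signal ratio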;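 note: B-score derived from integrated fluorescence ratio over the kinetic read; more negative B-score means stronger inhibition of depolarization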
TRPC4 agonist = TRPC4 (mouse) channel activation; Q9QUQ5; HEK293 TRPC4beta/mu-opioid, Fluo4 calcium fluorescence; hits give high values; B-score at 10 µM; 310,000 tested, 0.49% active; AID 2237;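 active = B-score above 5 SD of library B-scores, and initial fluorescence ratio not above library mean plus 5 SD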;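 note: positive B-score marks a calcium rise read as TRPC4 activation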
Target sequence (Q9QUQ5 whole entry, looked up): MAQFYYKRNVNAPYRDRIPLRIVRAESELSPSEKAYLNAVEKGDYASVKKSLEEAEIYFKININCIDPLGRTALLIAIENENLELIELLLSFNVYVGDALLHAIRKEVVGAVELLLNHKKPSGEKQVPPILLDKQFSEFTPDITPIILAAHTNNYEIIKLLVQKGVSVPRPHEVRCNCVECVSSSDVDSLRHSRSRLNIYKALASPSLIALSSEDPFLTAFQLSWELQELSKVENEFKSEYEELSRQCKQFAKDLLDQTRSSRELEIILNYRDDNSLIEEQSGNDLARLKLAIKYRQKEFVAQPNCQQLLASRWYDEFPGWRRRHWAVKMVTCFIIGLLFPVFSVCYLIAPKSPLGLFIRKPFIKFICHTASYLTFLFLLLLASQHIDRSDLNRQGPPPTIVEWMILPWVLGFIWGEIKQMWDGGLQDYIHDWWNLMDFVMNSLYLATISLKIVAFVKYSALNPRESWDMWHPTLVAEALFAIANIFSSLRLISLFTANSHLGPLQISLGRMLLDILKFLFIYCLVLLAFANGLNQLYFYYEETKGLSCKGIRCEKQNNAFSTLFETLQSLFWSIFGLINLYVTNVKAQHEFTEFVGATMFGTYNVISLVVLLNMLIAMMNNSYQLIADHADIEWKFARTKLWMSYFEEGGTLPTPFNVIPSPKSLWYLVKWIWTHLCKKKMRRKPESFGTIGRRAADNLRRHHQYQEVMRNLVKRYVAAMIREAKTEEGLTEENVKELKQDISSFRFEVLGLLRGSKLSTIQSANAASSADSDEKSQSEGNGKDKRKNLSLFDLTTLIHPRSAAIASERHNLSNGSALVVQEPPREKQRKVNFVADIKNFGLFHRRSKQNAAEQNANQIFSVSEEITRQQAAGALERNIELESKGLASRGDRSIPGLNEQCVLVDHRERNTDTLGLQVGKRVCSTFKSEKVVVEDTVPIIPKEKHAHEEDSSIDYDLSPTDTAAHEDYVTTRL
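System: HEK293 cells stably co-expressing mouse TRPC4beta and mu-opioid receptor; Schedule: Fluo4 dye loading 45 min at room temperature, 110 s recording; Detection: Fluo4 fluorescence, kinetic; Evaluation: B-scored integrated calcium fluorescence ratio; Controls: buffer (low) and maximal DAMGO (high).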
TRPC6 activator = mouse TRPC6 channel activation. Q61143. HEK293-TRPC6 membrane potential dye fluorescence; hits give high values. B-score at 10 µM. 310,000 tested, 0.13% active. AID 2550;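 active = B-score of the integrated fluorescence ratio above library mean plus 3 SD, and starting fluorescence ratio within library mean plus 5 SD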;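 note: higher score means more depolarization so channel activation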
TRPC4 block = blocks the mouse TRPC4 cation channel | Q9QUQ5 | HEK293 TRPC4beta/mu-opioid, DAMGO-evoked Fluo4 calcium flux; hits give low values | B-score at 10 µM | 300,000 tested, 0.39% active;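 active = B-score over 3 SD under the library average, no early fluorescence shift, positive overall ratio signal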
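test system = HEK293 cells with stable TRPC4beta plus mu-opioid receptor expression | detection = Fluo4 Ca2+ flux fluorescence | read-out = integrated fluorescence ratio relative to baseline, converted to per-well B score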
TRPC4 potent = allosterically enhances the mouse TRPC4 cation channel. AID 2227. B-score at 10 µM. 310,000 tested, 0.42% active. HEK293 TRPC4beta/mu-opioid, DAMGO EC20, Fluo-4 Ca2+ flux; hits give high values. Q9QUQ5;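 active = B-score of calcium response area above 5 SD of library B-scores, with initial fluorescence ratio within 5 SD of library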
TRPC4 sel inh 2 = second selectivity test of TRPC6 inhibitors: effect on mouse TRPC4; shares compounds with TRPC6 inh; HEK293 TRPC4/MOR, membrane potential dye fluorescence; channel activated by saturating DAMGO dose; inhibition, % at 10 µM; 920 tested, 42% active; AID 2776;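 active = compounds whose fluorescence signal differed from control wells by over 3 SD, either direction, in both duplicate plates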
TRPC4 spec = mouse TRPC4 off-target activity of TRPC6 inhibitors; shares compounds with TRPC6 inh; HEK293 TRPC4/mu-opioid, membrane potential fluorescence; activity change, negative = inhibition, % at 10 µM; 920 tested, 61% active;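 active = rise or fall in signal beyond 3 SD of buffer-only wells in both replicate plates, either sign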;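 note: integrated kinetic ratio of fluorescence range over baseline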
HEK293 MPD ctr 2-1 = parental HEK293 nonspecific activity of TRPC6 inhibitors, second screen; AID 2779; signal change vs control, % at 10 µM; 920 tested, 31% active; shares compounds with TRPC6 inh; parental HEK293 membrane potential dye fluorescence; maximal acetylcholine challenge after compound addition;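 active = membrane potential signal moving either way by over 3 SD of the maximum-effect control, in both duplicate plates, meaning non-specific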
HEK293 MPD ctr-1 = counter-screen for TRPC6 inhibitors: effect in parental HEK293 cells | shares compounds with TRPC6 inh | parental HEK293 membrane potential dye fluorescence | membrane potential signal change, % at 10 µM | 920 tested, 60% active | AID 2780;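 active = membrane potential signal shifting up or down by more than 3 SD of buffer-only wells, on both duplicate plates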
HEK293 MPD ctr-2 = parental HEK293 nonspecific activity of TRPC6 modulators; shares compounds with TRPC6 inh; membrane potential dye fluorescence; membrane potential signal change, % at 10 µM; 2,400 tested, 51% active;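 active = membrane potential signal moves up or down beyond 5 SD from buffer-only wells, on both duplicate plates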
HEK293 MPD ctr 2-2 = parental HEK293 nonspecific activity of TRPC6 modulators, second screen. shares compounds with TRPC6 inh. membrane potential dye fluorescence; after compound, maximal acetylcholine stimulation. inhibition, % at 10 µM. 2,400 tested, 14% active;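 active = membrane potential signal drops by more than 5 SD from the mean control signal, in both duplicate plates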
TRPC4/MOR mod = tests whether TRPC6 modulators also affect mouse TRPC4. shares compounds with TRPC6 inh. HEK293 TRPC4/mu-opioid, membrane potential fluorescence. percent change from control (negative = decrease, positive = increase), % at 10 µM. 2,400 tested, 69% active. AID 488927;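 active = membrane potential signal moved up or down beyond 5 SD of buffer control wells, in both duplicate plates, actives on both sides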
TRPC4/MOR inh 2 = second check of whether TRPC6 modulators also affect mouse TRPC4. 2,400 tested, 55% active. shares compounds with TRPC6 inh. inhibition, % at 10 µM. HEK293 TRPC4/mu-opioid, membrane potential dye fluorescence; stimulated with maximal-effect DAMGO. AID 488928;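 active = drop in membrane potential signal beyond 5 SD of the control wells in both duplicate plates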;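 note: TRPC4 counter screen for TRPC6 hits run under conditions tuned for TRPC6 not TRPC4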
TRPC6 block conf = mouse TRPC6 inhibitor confirmation; HEK293-TRPC6, membrane potential dye, ACh-evoked depolarization; AID 488960; shares compounds with TRPC6 inh; 3,300 tested, 43% active; inhibition, % at 10 µM;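 active = fluorescence ratio falls more than 5 SD below the full-stimulation control mean, in both duplicate runs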;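 note: integrated fluorescence ratio of peak minus minimum over baseline after agonist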
TRPC6 act confirm = confirmation of mouse TRPC6 activators; HEK293-TRPC6 membrane potential dye fluorescence, FDSS; activation, % at 10 µM; shares compounds with TRPC6 inh; 2,800 tested, 11% active;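 active = ratio signal rise beyond 5 SD above unstimulated control wells' mean, seen in both duplicate runs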
Of the large screens only hits and unclear results are named; the others gave an inactive call (follow-up assays come after a bar, where shown).

Cc1ccc(S(=O)(=O)N(C)C)cc1NC(=O)c1cccnc1Oc1ccccc1	none
CCN(CC)C(=O)c1ccc(-c2nnc(OC)c3ccccc23)cc1	none
COc1ccc(/C=N/NC(=O)c2nn(-c3ccc(Cl)cc3)c(=O)c3c(N)scc23)cc1	TRPC6 inh -5.95 | HEK293 MPD ctr-2 -77.0% | HEK293 MPD ctr 2-2 inactive | TRPC4/MOR mod -22.0% | TRPC4/MOR inh 2 35.5% | TRPC6 block conf inactive | TRPC6 act confirm inactive
CCN(CC(=O)Nc1c(F)cccc1F)C(=O)c1csc2c1CCCC2	none
O=C(O)c1cc(Cl)c(Cl)cc1C(=O)NCc1ccco1	none
COc1cc([N+](=O)[O-])ccc1NC(=O)Cn1ccsc1=N	none
CN(C)CCCNc1cc(-c2ccccc2)nc2cc(-c3cccc(F)c3)nn12	TRPC6 inh -5.1 | HEK293 MPD ctr-2 inactive | HEK293 MPD ctr 2-2 inactive | TRPC4/MOR mod -11% | TRPC4/MOR inh 2 50% | TRPC6 block conf 46% | TRPC6 act confirm inactive
CCOc1ccc(OCC)c(S(=O)(=O)n2cnc(C)c2)c1	none
COc1ccc(N2CCN(c3cc(C)c4cccc(C)c4n3)CC2)cc1	none
Cc1nc2scc(C)n2c(=O)c1S(=O)(=O)N1CCN(c2ccc([N+](=O)[O-])cc2)CC1	none
COc1cc(C)c(S(=O)(=O)N2CCN(C)CC2)cc1C	none
Cc1noc(C)c1C(=O)N1CCC(C(=O)c2ccccc2)CC1	none
Cc1ccc(CN(C)C(=O)c2ccccc2Sc2ccccc2C#N)cc1	TRPC6 inh -5.1 | HEK293 MPD ctr-2 104% | HEK293 MPD ctr 2-2 inactive | TRPC4/MOR mod 22% | TRPC4/MOR inh 2 inactive | TRPC6 block conf 62%
Nc1nc(NCCCN2CCOCC2)nc(Nc2cccc(Cl)c2)c1[N+](=O)[O-]	TRPC6 inh -5.6 | HEK293 MPD ctr-2 inactive | HEK293 MPD ctr 2-2 inactive | TRPC4/MOR mod -18% | TRPC4/MOR inh 2 86% | TRPC6 block conf 52% | TRPC6 act confirm inactive
CCc1nccn1CCC(=O)N1CCCC(Nc2ccc(F)cc2)C1 (stereo not drawn)	TRPC6 inh -7.6 | HEK293 MPD ctr-2 inactive | HEK293 MPD ctr 2-2 inactive | TRPC4/MOR mod 12% | TRPC4/MOR inh 2 inactive | TRPC6 block conf inactive
CC(C)C(C)NC(=O)COC(=O)C1CCN(S(=O)(=O)c2ccc3c(c2)OCCO3)CC1 (stereo not drawn)	TRPC6 inh -6.38 | HEK293 MPD ctr-2 inactive | HEK293 MPD ctr 2-2 inactive | TRPC4/MOR mod 7.0% | TRPC4/MOR inh 2 inactive | TRPC6 block conf inactive | TRPC6 act confirm inactive
Cc1cc(C)c2nc3sc(C(=O)N4CCOCC4)c(N)c3cc2c1	TRPC6 inh -5, TRPC6 activator 23 | HEK293 MPD ctr-2 900% | HEK293 MPD ctr 2-2 83% | TRPC4/MOR mod 189% | TRPC4/MOR inh 2 inactive | TRPC6 block conf inactive | TRPC6 act confirm 297%
O=C(CN1CCN(c2ccccc2F)CC1)NC(=O)NCc1ccccc1	TRPC6 inh -5.1 | HEK293 MPD ctr-2 inactive | HEK293 MPD ctr 2-2 inactive | TRPC4/MOR mod inactive | TRPC4/MOR inh 2 inactive | TRPC6 block conf inactive | TRPC6 act confirm inactive
O=c1cc(-c2ccc(Cl)c(Cl)c2)[nH][nH]1	TRPC6 inh -5.1 | HEK293 MPD ctr-2 inactive | HEK293 MPD ctr 2-2 inactive | TRPC4/MOR mod inactive | TRPC4/MOR inh 2 inactive | TRPC6 block conf inactive | TRPC6 act confirm inactive
Cn1c(N2CCN(C(=O)NCc3ccccc3)CC2)nc2ccccc21	none
Fc1ccc(CNC2CCN(Cc3ccccc3)CC2)cc1	none
O=C(c1ccccc1)N1CCN(C2C3CC4CC(C3)CC2C4)CC1 (stereo not drawn)	TRPC6 inh -9.55 | TRPC4 sel inh 2 inactive | TRPC4 spec 2.6% | HEK293 MPD ctr 2-1 inactive | HEK293 MPD ctr-1 6.7% | TRPC6 block conf inactive
CCCCNC(=O)c1cc2c(=O)n3cccc(C)c3nc2n(CCN2CCOCC2)c1=N	TRPC6 inh -6.6 | TRPC4 sel inh 2 inactive | TRPC4 spec inactive | HEK293 MPD ctr 2-1 -26% | HEK293 MPD ctr-1 inactive | TRPC6 block conf inactive | TRPC6 act confirm inactive
CC/C(=N\NC(=O)c1nnn(-c2nonc2N)c1-c1cccc(OC)c1)c1ccc(C)cc1	none
Cc1cc(C)nc(/N=C(\N)Nc2ccc(F)c([N+](=O)[O-])c2)n1	TRPC6 inh -6.4 | HEK293 MPD ctr-2 -185% | HEK293 MPD ctr 2-2 inactive | TRPC4/MOR mod -25% | TRPC4/MOR inh 2 32% | TRPC6 block conf inactive | TRPC6 act confirm inactive
C=CCN1C(=NC(=O)COc2ccc(Cl)cc2)SC2CS(=O)(=O)CC21 (stereo not drawn)	none
COc1ccc(O)c(CN2CCC(n3nccc3NC(=O)CCOc3ccccc3)CC2)c1	none
O=Cc1ccc2ccc3cccnc3c2n1	TRPC6 inh -9.8 | HEK293 MPD ctr-2 -386% | HEK293 MPD ctr 2-2 95% | TRPC4/MOR mod -60% | TRPC4/MOR inh 2 68% | TRPC6 block conf 78% | TRPC6 act confirm inactive
COc1ccc(CCNC(=O)c2cc3c(C)nccc3[nH]c2=O)cc1OC	none
COc1ccc(-c2csc(N(CCCN(C)C)C(=O)c3ccc(Br)cc3)n2)cc1	none
Cc1ccc(C(=O)Cn2c(C(=O)OCCO)cc3ccccc32)cc1	none
